Reference: ChEMBL document CHEMBL1150066, “Cytotoxic activity of tetraprenylphenols related to suillin, an antitumor principle from Suillus granulatus” (J Nat Prod, 1992)
Converted amounts (≈) assume the structure as drawn.

Assays:
Format in all cases: functional, cell-based
[1] = Cytotoxicity against human NSCLC-N6 cells after 72 hrs by MTT assay; details: NSCLC-N6, 72 h
In short: (§1)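 Cells per well: NSCLC-N6 0.2×10^5, KB 0.1×10^5, P388 0.05×10^5, in RPMI 1640 with 5% fetal calf serum, penicillin/streptomycin and 2 mM glutamine. Test solution added at decreasing concentrations in duplicate wells, then 72 h at 37° in 5% CO2. MTT added for 4 h, formazan dissolved in […], A570 read. IC50 taken from the dose/effect curve relative to controls.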

[2] = system: KB; experiment: Cytotoxicity against human KB cells at 10 ug/ml after 72 hrs by MTT assay
[3] = system: P388; experiment: Cytotoxicity against mouse P388 cells after 72 hrs by MTT assay; details: P388, 72 h; in short: as §1
[4] = system: KB; experiment: Cytotoxicity against human KB cells after 72 hrs by MTT assay; in short: as §1
[5] = system: KB; experiment: Cytotoxicity against human KB cells at 5 ug/ml after 72 hrs by MTT assay
[6] = Cytotoxicity against human NSCLC-N6 cells at 5 ug/ml after 72 hrs by MTT assay
[7] = system: P388; experiment: Cytotoxicity against mouse P388 cells at 5 ug/ml after 72 hrs by MTT assay

SMILES | IC50 [1] [µg/mL] | IC50 [2] | IC50 [3] [µg/mL] | IC50 [4] [µg/mL] | IC50 [5] | IC50 [6] | IC50 [7]
COc1ccc(OC)c(OC)c1C/C=C(\C)CC/C=C(\C)CC/C=C(\C)CCC=C(C)C | > 10 | Not Active | > 10 |  |  |  | 
CC(=O)Oc1ccc2c(c1OC(C)=O)C=CC(C)(CC/C=C(\C)CC/C=C(\C)CCC=C(C)C)O2 (configuration not stated) | 0.7 (≈ 1.46 µM) |  | 0.3 (≈ 0.624 µM) | 1 (≈ 2.08 µM) |  |  | 
CC(=O)Oc1ccc2c(c1OC(C)=O)CCC(C)(CCCC(C)CCCC(C)CCCC(C)C)O2 (configuration not stated) | 0.9 (≈ 1.84 µM) |  | 0.7 (≈ 1.43 µM) | 1.1 (≈ 2.25 µM) |  |  | 
CC(=O)Oc1cc(C/C=C(\C)CC/C=C(\C)CC/C=C(\C)CCC=C(C)C)c(OC(C)=O)c(OC(C)=O)c1 | 0.8 (≈ 1.52 µM) |  | 0.4 (≈ 0.762 µM) | 0.9 (≈ 1.72 µM) |  |  | 
CC(=O)Oc1ccc(O)c(O)c1CCC(C)CCCC(C)CCCC(C)CCCC(C)C (configuration not stated) | 4.5 (≈ 10 µM) |  | 8.2 (≈ 18.3 µM) | 6.3 (≈ 14 µM) |  |  | 
CC(=O)Oc1ccc(OC(C)=O)c(OC(C)=O)c1CCC(C)CCCC(C)CCCC(C)CCCC(C)C (configuration not stated) | 9 (≈ 16.9 µM) |  | > 16.6 | > 10 |  |  | 
COc1ccc(OC(C)=O)c(C/C=C(\C)CC/C=C(\C)CC/C=C(\C)CCC=C(C)C)c1OC | 5.8 (≈ 12.4 µM) |  | 3.7 (≈ 7.89 µM) | 7.5 (≈ 16 µM) |  |  | 
CC(=O)Oc1c(O)ccc(O)c1C/C=C(\C)CC/C=C(\C)CC/C=C(\C)CCC=C(C)C | 2.9 (≈ 6.58 µM) |  | 0.9 (≈ 2.04 µM) | 2.5 (≈ 5.67 µM) |  |  | 
CC(=O)Oc1ccc(OC(C)=O)c(OC(C)=O)c1C/C=C(\C)CC/C=C(\C)CC/C=C(\C)CCC=C(C)C | 1.9 (≈ 3.62 µM) |  | 5 (≈ 9.53 µM) | 2 (≈ 3.81 µM) |  |  | 
COc1c(O)cc(O)cc1C/C=C(\C)CC/C=C(\C)CC/C=C(\C)CCC=C(C)C | 2.2 (≈ 5.33 µM) |  | 2.1 (≈ 5.09 µM) | 5 (≈ 12.1 µM) |  |  | 
CC(=O)Oc1c(O)cc(O)cc1C/C=C(\C)CC/C=C(\C)CC/C=C(\C)CCC=C(C)C | 2.3 (≈ 5.22 µM) |  | 2.3 (≈ 5.22 µM) |  | Not Active |  | 
COc1ccc(O)c(O)c1C/C=C(\C)CC/C=C(\C)CC/C=C(\C)CCC=C(C)C | > 5 |  | 2.8 (≈ 6.79 µM) |  | Not Active |  | 
CC(C)=CCC/C(C)=C/CC/C(C)=C/CCC1(C)C=Cc2c(ccc(O)c2O)O1 (configuration not stated) |  |  |  |  | Not Active | Not Active | Not Active
CC(=O)Oc1ccc(O)c(O)c1C/C=C(\C)CC/C=C(\C)CC/C=C(\C)CCC=C(C)C [TETRAPRENYLPHENOLSUILLIN] | 1 (≈ 2.27 µM) |  | 0.8 (≈ 1.82 µM) | 0.7 (≈ 1.59 µM) |  |  | 
